Measured values collected from several papers.
Compare with care: the assays were run in different laboratories.
Cell line: Vero
Observed: cell growth or viability

The IC50 of `Cc1cc(=O)[nH]n1C(=O)c1ccc(-n2c(C)ccc2C)cc1` is reported as 202 µM (MTT; 72 h).
The IC50 of `CC(C)(C)Nc1c(-c2ccccc2[N+](=O)[O-])nc2cnccn12` is reported as > 100 µM (MTT; 48 h).
The IC50 of `Cc1ccc(-c2csc(Nc3ccc4c(O)ncnc4c3)n2)cc1` is reported as > 50 µM (MTT).
`O=[N+]([O-])c1ccc(-c2nc3ccccn3c2NC2CCCCC2)cc1` has an IC50 of 85 µM (MTT; 48 h).
The IC50 of `CC1(C)N=C(N)N=C(N)N1c1ccc(Cl)cc1` is reported as > 100 µM (SRB).
For `O=[N+]([O-])c1ccc(-c2csc(Nc3ccc4c(O)ncnc4c3)n2)cc1`, the IC50 was > 50 µM (MTT).
For `Cc1ccc(C)n1-c1ccc(-c2nnc(-c3ccccc3Cl)[nH]2)cc1`, the IC50 was 222 µM (MTT; 72 h).
`N=C1C(Cl)=C(N)C(=O)c2[nH]cc(C(O)CO)c21` (stereo not drawn) has an IC50 of 14 µM (MTT; 72 h).
`Nc1ccc(-c2nc3ccccn3c2N)cc1` has an IC50 of 88 µM (MTT; 48 h).
The IC50 of `Oc1ncnc2cc(Nc3nc(-c4ccccc4)cs3)ccc12` is reported as > 50 µM (MTT).
With `Cc1ccc(C)n1-c1ccc(-c2nnc(-c3ccc(Br)cc3)[nH]2)cc1` the IC50 was 231 µM (MTT; 72 h).
The IC50 of `COc1cccc(CCNCc2c(N)nc(N)nc2C2CCCCC2)c1` is reported as 23 µM (SRB).
The IC50 of `Oc1ncnc2cc(Nc3nc(-c4ccc(Cl)cc4)cs3)ccc12` is reported as > 50 µM (MTT).
`Cc1[nH]c(=O)c(CNC(=O)c2ccc([N+](=O)[O-])o2)c2c1CCCC2` gave an IC50 of > 50 µg/mL (MTT; 72 h).
The IC50 of `CO[C@H]1/C=C/O[C@@]2(C)Oc3c(C)c(O)c4c(O)c(c(/C=N/N5CCN(C)CC5)c(O)c4c3C2=O)NC(=O)/C(C)=C\C=C\[C@H](C)[C@H](O)[C@@H](C)[C@@H](O)[C@@H](C)[C@H](OC(C)=O)[C@@H]1C` is reported as > 1000 µg/mL (MTT; 48 h).
`CN(C)c1ccc(-c2nc3ccccn3c2N)cc1` gave an IC50 of 70 µM (MTT; 48 h).
`N#Cc1nn(-c2ccc(N=Nc3ccccc3)cc2)c(=S)n(-c2ccccc2)c1=O` has an IC50 of 42.3 µM.
For `Nc1nc(N)c(CNCCc2ccc(F)cc2)c(C2CCCCC2)n1`, the IC50 was 22 µM (SRB).
With `Cc1[nH]c(=O)c(CNC(=O)c2ccc(C(F)(F)F)o2)c2c1CCCC2` the IC50 was > 50 µg/mL (MTT; 72 h).
`Nc1nc(N)c(CNCCc2ccc(Cl)c(Cl)c2)c(C2CCCCC2)n1` has an IC50 of 21 µM (SRB).
For `Cc1ccc(C)n1-c1ccc(-c2nnc(-c3c(Cl)cccc3Cl)[nH]2)cc1`, the IC50 was 229 µM (MTT; 72 h).
For `Nc1ccc(-c2nc3ccccn3c2NC2CCCCC2)cc1`, the IC50 was 90 µM (MTT; 48 h).
For `Nc1nc(N)c(CNCCc2cccc(Cl)c2)c(C2CCCCC2)n1`, the IC50 was 23 µM (SRB).
The IC50 of `COc1cccc2c1C(=O)c1c(O)c3c(c(O)c1C2=O)C[C@@](O)(C(=O)CO)C[C@@H]3O[C@H]1C[C@H](N)[C@H](O)[C@H](C)O1` is reported as 0.68 µM (SRB).
`N#Cc1nn(-c2ccc(N=Nc3ccccc3)cc2)c(=N)n(S(=O)(=O)c2ccc(N)cc2)c1=O` gave an IC50 of 55.2 µM.
With `COc1ccccc1CCNCc1c(N)nc(N)nc1C1CCCCC1` the IC50 was 21 µM (SRB).
The IC50 of `COc1cccc2c1C(=O)c1c(O)c3c(c(O)c1C2=O)C[C@@](O)(C(=O)CO)C[C@@H]3O[C@H]1C[C@H](N)[C@H](O)[C@H](C)O1` is reported as 14 µM (MTT; 48 h).
`Nc1nc(N)c(CNCCc2cccc(F)c2)c(C2CCCCC2)n1` gave an IC50 of 25 µM (SRB).
With `Oc1ccc(-c2csc(Nc3ccc4c(O)ncnc4c3)n2)cc1` the IC50 was > 50 µM (MTT).
For `CC(C)(C)Nc1c(-c2ccccc2N)nc2cnccn12`, the IC50 was 85 µM (MTT; 48 h).
The IC50 of `Nc1nc(N)c(CNCCc2ccc(Cl)cc2)c(C2CCCCC2)n1` is reported as 23 µM (SRB).
With `CC(C)(C)Nc1c(-c2ccc([N+](=O)[O-])cc2)nc2cnccn12` the IC50 was 80 µM (MTT; 48 h).
`C#Cc1cccc(Nc2ncnc3cc(OCCOC)c(OCCOC)cc23)c1` has an IC50 of > 30 µM (MTT).
